Converted amounts (≈) assume the structure as drawn. The source made the active and inactive calls. No cut-off for these calls is given here.
Assays:
Plasmodium falciparum [1] = test: Antiplasmodial activity against multi-drug resistant Plasmodium falciparum Dd2; assay type: functional, organism-based
Plasmodium falciparum [2] = test: Antiplasmodial activity against N-(2,6-difluorophenyl)-2-(6-(5-methyl-1,3,4-oxadiazol-2-yl)-1H-indol-1-yl)acetamide-resistant Plasmodium falciparum Dd2 harbouring ATP4 genome with 2.8 fold CNV by SYBR green staining based analysis; assay type: functional, organism-based
Plasmodium falciparum [3] = test: Antiplasmodial activity against N-(2,6-difluorophenyl)-2-(6-(5-methyl-1,3,4-oxadiazol-2-yl)-1H-indol-1-yl)acetamide-resistant Plasmodium falciparum Dd2 harboring plasmodium falciparum ATP4 D425E mutant by SYBR green staining based analysis; assay type: functional, organism-based
Plasmodium falciparum [4] = test: Antiplasmodial activity against Plasmodium falciparum 3D7 infected in human […] cells incubated for 72 hrs; assay type: functional, organism-based; conditions: 3D7, 72 h
[5] = biological target: T1, P-type sodium-transporting ATPase4 (Plasmodium falciparum (isolate 3D7), UniProt A0A143ZZK9); test: Inhibition of Plasmodium falciparum 3D7 ATP4
T1 sequence (A0A143ZZK9 whole entry): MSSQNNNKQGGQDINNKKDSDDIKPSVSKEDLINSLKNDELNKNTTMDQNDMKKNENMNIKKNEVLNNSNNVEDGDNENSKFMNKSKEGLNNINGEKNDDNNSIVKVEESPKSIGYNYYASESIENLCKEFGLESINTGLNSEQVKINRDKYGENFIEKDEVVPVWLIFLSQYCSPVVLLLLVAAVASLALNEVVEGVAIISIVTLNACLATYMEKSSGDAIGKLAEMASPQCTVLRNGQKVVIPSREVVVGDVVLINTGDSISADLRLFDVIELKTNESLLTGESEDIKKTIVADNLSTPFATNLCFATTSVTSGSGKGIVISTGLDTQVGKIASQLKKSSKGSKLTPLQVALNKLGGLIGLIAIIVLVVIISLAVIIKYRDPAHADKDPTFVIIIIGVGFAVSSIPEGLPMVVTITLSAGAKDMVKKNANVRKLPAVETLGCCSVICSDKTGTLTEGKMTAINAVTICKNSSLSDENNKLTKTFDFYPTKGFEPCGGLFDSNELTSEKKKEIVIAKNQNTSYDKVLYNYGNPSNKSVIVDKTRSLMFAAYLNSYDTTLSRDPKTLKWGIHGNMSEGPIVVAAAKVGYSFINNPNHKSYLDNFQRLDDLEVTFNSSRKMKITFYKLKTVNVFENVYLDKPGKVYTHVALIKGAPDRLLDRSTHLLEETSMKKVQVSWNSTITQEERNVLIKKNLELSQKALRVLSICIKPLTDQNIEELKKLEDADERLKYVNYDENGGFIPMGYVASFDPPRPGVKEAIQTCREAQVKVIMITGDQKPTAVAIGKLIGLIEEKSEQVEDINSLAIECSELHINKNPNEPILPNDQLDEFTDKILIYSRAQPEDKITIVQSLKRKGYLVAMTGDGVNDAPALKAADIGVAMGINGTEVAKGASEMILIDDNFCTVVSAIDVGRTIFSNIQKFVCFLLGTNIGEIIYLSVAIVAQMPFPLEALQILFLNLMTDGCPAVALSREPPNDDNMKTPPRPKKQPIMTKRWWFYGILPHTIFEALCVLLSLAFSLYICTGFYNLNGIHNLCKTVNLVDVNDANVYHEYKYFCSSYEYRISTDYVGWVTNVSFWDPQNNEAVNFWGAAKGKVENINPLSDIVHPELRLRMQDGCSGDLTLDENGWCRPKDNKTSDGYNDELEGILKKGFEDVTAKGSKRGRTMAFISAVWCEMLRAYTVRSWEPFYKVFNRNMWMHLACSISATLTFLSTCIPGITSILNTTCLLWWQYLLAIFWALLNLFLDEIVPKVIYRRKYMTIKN

[6] = Aqueous solubility in PBS buffer at pH 7.4; assay type: physicochemical
[7] = Lipophilicity, logD of compound at pH 7.4 by shake-flask method; assay type: physicochemical; conditions: buffer
[8] = Metabolic stability in human liver microsome assessed as intrinsic clearance; assay type: ADME; conditions: microsomes
Plasmodium falciparum [9] = test: Antiplasmodial activity against multidrug-resistant Plasmodium falciparum Dd2 harboring plasmodium falciparum ATP4 I398F/P990R/D1247Y mutant by SYBR green staining based analysis; assay type: functional, organism-based
HepG2 [10] = test: Cytotoxicity against human HepG2 cells assessed as inhibition of cell growth incubated for 48 hrs by celltiterglo assay; assay type: toxicity, cell-based; conditions: hepg2, 48 h
Plasmodium falciparum [11] = test: Antiplasmodial activity against wild type Plasmodium falciparum 3D7 incubated for 48 hrs; assay type: functional, organism-based; conditions: 3D7, 48 h
[12] = biological target: T2, P-type sodium-transporting ATPase4 (Plasmodium falciparum (isolate 3D7)) (UniProt A0A143ZZK9); test: Inhibition of Plasmodium falciparum 3D7 ATP4 assessed as reduction in Na+-ATPase activity at 2 uM incubated for 10 mins under high [Na+] condition in absence of KAE609
T2 sequence (whole entry): T1 sequence (A0A143ZZK9 whole entry)

Plasmodium falciparum [13] = test: Antimalarial activity against trophozoite stage Plasmodium falciparum 3D7 at 10 times EC50 incubated for 48 hrs by SYBR Green dye based analysis; assay type: functional, organism-based
Plasmodium falciparum [14] = test: Antiplasmodial activity against multidrug resistant Plasmodium falciparum W2mef incubated for 48 hrs by SYBR staining based fluorometer assay; assay type: functional, organism-based
Plasmodium falciparum [15] = test: Antiplasmodial activity against multidrug-resistant Plasmodium falciparum Dd2 harboring plasmodium falciparum ATP4 G358S mutant by SYBR green staining based analysis; assay type: functional, organism-based
Plasmodium falciparum [16] = test: Antiplasmodial activity against asexual Plasmodium falciparum 3D7 infected in human […] cells assessed as reduction in parasite growth measured for 72 hrs by LDH assay; assay type: functional, organism-based; conditions: 3D7, 72 h
[17] = Metabolic stability in rat hepatocyte […] assessed as intrinsic clearance measured per 10^6 cells; assay type: ADME, cell-based; conditions: hepatocytes
Plasmodium falciparum [18] = test: Antiplasmodial activity against N-(2,6-difluorophenyl)-2-(6-(5-methyl-1,3,4-oxadiazol-2-yl)-1H-indol-1-yl)acetamide-resistant Plasmodium falciparum Dd2 harboring plasmodium falciparum ATP4 F156L mutant by SYBR green staining based analysis; assay type: functional, organism-based
Plasmodium falciparum [19] = test: Antiplasmodial activity against multidrug resistant Plasmodium falciparum 7G8 incubated for 48 hrs by SYBR staining based fluorometer assay; assay type: functional, organism-based; conditions: 7G8, 48 h
Plasmodium knowlesi = test: Antiplasmodial activity against wild type Plasmodium knowlesi YH1 incubated for 30 hrs by SYBR staining based flow cytometry assay; assay type: functional, organism-based; conditions: YH1, 30 h
Plasmodium falciparum [20] = test: Antiplasmodial activity against multidrug resistant Plasmodium falciparum Cam3.1 incubated for 48 hrs by SYBR staining based fluorometer assay; assay type: functional, organism-based; conditions: Cam3.1, 48 h
Plasmodium falciparum [21] = test: Antiplasmodial activity against Plasmodium falciparum 3D7; assay type: functional, organism-based
Plasmodium falciparum [22] = test: Antiplasmodial activity against multidrug-resistant Plasmodium falciparum Dd2 harboring plasmodium falciparum ATP4 I398F/P990R/D1247Y mutant; assay type: functional, organism-based
Plasmodium falciparum [23] = test: Antiplasmodial activity against N-(2,6-difluorophenyl)-2-(6-(5-methyl-1,3,4-oxadiazol-2-yl)-1H-indol-1-yl)acetamide-resistant Plasmodium falciparum Dd2 harboring plasmodium falciparum ATP4 F156L mutant; assay type: functional, organism-based
Plasmodium falciparum [24] = test: Antiplasmodial activity against N-(2,6-difluorophenyl)-2-(6-(5-methyl-1,3,4-oxadiazol-2-yl)-1H-indol-1-yl)acetamide-resistant Plasmodium falciparum Dd2 harboring plasmodium falciparum ATP4 D425E mutant; assay type: functional, organism-based
Plasmodium falciparum [25] = test: Antiplasmodial activity against multidrug-resistant Plasmodium falciparum Dd2 harboring plasmodium falciparum ATP4 G358S mutant; assay type: functional, organism-based
Plasmodium falciparum [26] = test: Antiplasmodial activity against N-(2,6-difluorophenyl)-2-(6-(5-methyl-1,3,4-oxadiazol-2-yl)-1H-indol-1-yl)acetamide-resistant Plasmodium falciparum Dd2 harbouring ATP4 genome with 2.8 fold CNV; assay type: functional, organism-based
Plasmodium falciparum [27] = test: Antiplasmodial activity against W454-resistant population 2 Plasmodium falciparum 3D7 harboring Plasmodium falciparum ATP4 L928F mutant by LDH assay; assay type: functional, organism-based
[28] = biological target: T1, P-type sodium-transporting ATPase4; test: Inhibition of Plasmodium falciparum 3D7 ATP4 assessed as increase in Na+ concentration in parasite cytosol measured for 60 mins; assay type: subcellular
Plasmodium falciparum [29] = test: Antiplasmodial activity against W454-resistant population 3 Plasmodium falciparum 3D7 harboring Plasmodium falciparum ATP4 L928F mutant by LDH assay; assay type: functional, organism-based
[30] = biological target: T2, P-type sodium-transporting ATPase4 (Plasmodium falciparum (isolate 3D7)); test: Inhibition of Plasmodium falciparum 3D7 ATP4 assessed as increase in Na+ concentration in parasite cytosol upto 1000 nM measured for 60 mins; assay type: subcellular
HepG2 [31] = test: Cytotoxicity against human HepG2 cells; assay type: functional
Plasmodium falciparum [32] = test: Antimalarial activity against trophozoite stage Plasmodium falciparum 3D7 assessed as reduction in parasitemia at 10 times EC50 incubated for 24 hrs by SYBR Green dye based analysis; assay type: functional, organism-based
Plasmodium falciparum [33] = test: Antimalarial activity against Plasmodium falciparum NF54 infected assessed as inhibition of male gamete formation incubated for 48 hrs by automated bright field microscopic analysis; assay type: functional, organism-based; conditions: NF54, 48 h
Plasmodium falciparum [34] = test: Antiplasmodial activity against W454-resistant population 1 Plasmodium falciparum 3D7 harboring Plasmodium falciparum ATP4 L928F mutant by LDH assay; assay type: functional, organism-based
Plasmodium falciparum [35] = test: Antimalarial activity against synchronized-ring stage Plasmodium falciparum 3D7 assessed as reduction in parasitemia at 10 times EC50 measured at 72 hrs post-treatment by LDH assay; assay type: functional, organism-based
Procedure, shortened: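 Parasite reduction ratio assay in P. falciparum 3D7 with an LDH read-out. Means and SDs were taken from three replicate experiments.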

Plasmodium falciparum [36] = test: Antimalarial activity against Plasmodium falciparum NF54 infected assessed as inhibition of female gamete formation incubated for 48 hrs by automated bright field microscopic analysis; assay type: functional, organism-based; conditions: NF54, 48 h

Work on `Cn1cc(-c2ccc3ccn(CC(=O)Nc4ccccc4Cl)c3c2)cn1` yielded an EC50 (Plasmodium falciparum [1]) of 385 nM, an EC50 (Plasmodium falciparum [2]) of 1160 nM and an EC50 (Plasmodium falciparum [3]) of 892 nM. For the same compound, the EC50 (Plasmodium falciparum [4]) was 409 nM, the IC50 [5] was 790 nM and the solubility kinetic [6] was 4.1 µM (≈ 1.5 µg/mL). The logD [7] was 3.6, the “intrinsic clearance (CLint)” value [8] was greater than 462 µL/min/mg and the EC50 (Plasmodium falciparum [9]) was 2510 nM. The CC50 (HepG2 [10]) was greater than 40000 nM, the EC50 (Plasmodium falciparum [11]) was 236 nM and the inhibition [12] was “Active”. The Activity (Plasmodium falciparum [13]) was “Active”, the EC50 (Plasmodium falciparum [14]) was 279 nM and the EC50 (Plasmodium falciparum [15]) was 1650 nM. The EC50 (Plasmodium falciparum [16]) was 593 nM, the “intrinsic clearance (CLint)” value [17] was 91 uL/min/10^6 cells and the EC50 (Plasmodium falciparum [18]) was 803 nM. For the same compound, the EC50 (Plasmodium falciparum [19]) was 526 nM, the EC50 (Plasmodium knowlesi) was 661 nM and the EC50 (Plasmodium falciparum [20]) was 476 nM.
For `Cc1nnc(-c2ccc3ccn(CC(=O)Nc4ccc(F)cc4F)c3c2)o1`, the EC50 (Plasmodium falciparum [21]) was 16 nM, the EC50 (Plasmodium falciparum [22]) was 142 nM and the CC50 (HepG2 [10]) was greater than 40000 nM. For the same compound, the EC50 (Plasmodium falciparum [16]) was 4250 nM, the EC50 (Plasmodium falciparum [23]) was 25 nM and the EC50 (Plasmodium falciparum [24]) was 30 nM. The EC50 (Plasmodium falciparum [25]) was 28 nM and the EC50 (Plasmodium falciparum [26]) was 30 nM.
Work on `CCc1nnc(-c2ccc3ccn(CC(=O)Nc4cc(OC)c(OC)c(OC)c4)c3c2)o1` yielded an EC50 (Plasmodium falciparum [1]) of 320 nM, an EC50 (Plasmodium falciparum [2]) of 290 nM and an EC50 (Plasmodium falciparum [3]) of 241 nM. The EC50 (Plasmodium falciparum [4]) was 123 nM, the EC50 (Plasmodium falciparum [27]) was 1990 nM and the IC50 [28] was roughly 400 nM. For the same compound, the EC50 (Plasmodium falciparum [29]) was 1800 nM, the EC50 (Plasmodium falciparum [9]) was 238 nM and the Activity (Plasmodium falciparum [13]) was “Active”. The inhibition [30] was “Active”, the EC50 (Plasmodium falciparum [14]) was 272 nM and the EC50 (Plasmodium falciparum [15]) was 1370 nM. The CC50 (HepG2 [31]) was greater than 40000 nM, the Activity (Plasmodium falciparum [32]) was “Active” and the EC50 (Plasmodium falciparum [33]) was 7400 nM. It also gave an EC50 (Plasmodium falciparum [34]) of 1940 nM, an EC50 (Plasmodium knowlesi) of 431 nM and an EC50 (Plasmodium falciparum [20]) of 381 nM. For the same compound, the Activity (Plasmodium falciparum [35]) was “Active” and the EC50 (Plasmodium falciparum [36]) was 7200 nM.

Source: ChEMBL document CHEMBL6115053, “Optimization and Characterization of N-Acetamide Indoles as Antimalarials That Target PfATP4” (J Med Chem, 2025)
